Where “and” joins values, the source holds several entries; their conditions need not be identical. Equal values may be shown once.
The compounds below were run against Hypoxia-inducible factor 1-alpha (Homo sapiens) (UniProt Q16665) (assay: HIF-1a and HIF-2a reporter inhibitors, SAR follow-up, cell-based, luminescence, MIAPaCa-2, 786-0, panel (AID 652011)). Settings: MIAPaCa-2/PANC HIF reporter, luciferase luminescence, desferoxamine, overnight, HIF1a, run 1; at 99 µM (top of the series).
Hypoxia-inducible factor 1-alpha (Homo sapiens), sequence (Q16665 whole entry, looked up): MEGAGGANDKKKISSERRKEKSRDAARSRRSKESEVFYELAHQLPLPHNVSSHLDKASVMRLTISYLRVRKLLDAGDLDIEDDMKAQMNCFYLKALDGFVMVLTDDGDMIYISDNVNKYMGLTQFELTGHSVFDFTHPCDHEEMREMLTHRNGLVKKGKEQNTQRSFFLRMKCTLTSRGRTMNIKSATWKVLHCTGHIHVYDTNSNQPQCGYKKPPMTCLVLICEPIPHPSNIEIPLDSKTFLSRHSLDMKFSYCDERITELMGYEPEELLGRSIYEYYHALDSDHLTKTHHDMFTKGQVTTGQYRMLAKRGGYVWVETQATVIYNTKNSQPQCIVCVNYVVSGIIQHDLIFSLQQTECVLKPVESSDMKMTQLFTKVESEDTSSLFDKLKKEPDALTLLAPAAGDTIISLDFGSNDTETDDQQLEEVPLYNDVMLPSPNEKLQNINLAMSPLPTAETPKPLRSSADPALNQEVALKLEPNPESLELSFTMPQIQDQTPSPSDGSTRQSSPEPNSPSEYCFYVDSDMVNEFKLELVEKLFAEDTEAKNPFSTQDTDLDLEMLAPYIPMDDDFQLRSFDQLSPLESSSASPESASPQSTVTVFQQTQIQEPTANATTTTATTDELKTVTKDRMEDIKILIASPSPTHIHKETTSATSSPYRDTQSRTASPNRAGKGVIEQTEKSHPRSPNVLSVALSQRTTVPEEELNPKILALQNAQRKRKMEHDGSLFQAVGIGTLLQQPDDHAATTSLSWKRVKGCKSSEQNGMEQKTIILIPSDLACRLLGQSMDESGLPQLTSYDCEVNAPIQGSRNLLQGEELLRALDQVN
Summary of the method: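 Also added: desferoxamine added before compound. Dosing: compounds from 10 mM and 0.3125 mM stocks, 1% DMSO final. Timing: overnight seeding and compound exposure, 37 °C, 5% CO2, 10-min detection. Detection: luciferase luminescence with One-Glo reagent.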
With COC(=O)CCc1nc(-c2ccc(C(C)(C)C)cc2)no1 the inhibition was 92.2%. For CNC(=O)CCc1nc(-c2ccc(Cl)cc2)no1, the inhibition was -25.6%. CC(C)(C)NC(=O)CCc1nc(-c2ccc(C(C)(C)C)cc2)no1 showed an inhibition of 84.3%. CCCCc1ccc(-c2noc(CCC(=O)NC)n2)cc1 was tested, and the inhibition was -40.2%. CCc1ccc(-c2noc(CCC(=O)NC)n2)cc1 was tested, and the inhibition was -61.6%. CNC(=O)CCc1nc(-c2ccc(OC)cc2)no1 showed an inhibition of -51.1%. For CNC(=O)CCc1nc(-c2ccccc2)no1, the inhibition was -13.3% and 12%. In the case of CC(C)(C)c1ccc(-c2noc(CCC(=O)NC3CCCC3)n2)cc1, the inhibition is reported as 70.1%. Work on CNC(=O)CCc1nc(-c2ccc(C(C)C)cc2)no1 yielded an inhibition of -38.5%. For CCNC(=O)CCc1nc(-c2c(Cl)cccc2Cl)no1, the inhibition was 13.2%. COc1ccccc1NC(=O)CCc1nc(-c2ccc(C(C)(C)C)cc2)no1 showed an inhibition of 67.6%. CC(C)(C)NC(=O)CCc1nc(-c2ccccc2)no1 was tested, and the inhibition was -47.1%. With C=CCNC(=O)CCc1nc(-c2ccc(C(C)(C)C)cc2)no1 the inhibition was -8.77%. For CCNC(=O)CCc1nc(-c2ccccc2)no1, the inhibition was -39.4%. For CCOc1ccccc1NC(=O)CCc1nc(-c2ccc(C(C)(C)C)cc2)no1, the inhibition was 54.8%. CCC(C)NC(=O)CCc1nc(-c2ccc(C(C)(C)C)cc2)no1 (stereo not given) was tested, and the inhibition was -78.9%. Work on CCNC(=O)CCc1nc(-c2ccccc2Cl)no1 yielded an inhibition of -17.5%. For CCNC(=O)CCc1nc(-c2ccccc2C)no1, the inhibition was -25.2%. With CN(C)C(=O)CCc1nc(-c2ccc(C(C)(C)C)cc2)no1 the inhibition was -59.6% and -77.5%. Work on CNC(=O)CCc1nc(-c2ccc(F)cc2)no1 yielded an inhibition of -42.8%. With CNC(=O)CCc1nc(-c2ccc(C(C)(C)C)cc2)no1 the inhibition was 21.1%. Compound CNC(=O)CCc1nc(-c2ccc(C)cc2)no1 has an inhibition of 8.42%. CCNC(=O)CCc1nc(-c2ccc(CC)cc2)no1 was tested, and the inhibition was -35.2%. CCCNC(=O)CCc1nc(-c2ccc(C(C)(C)C)cc2)no1 gave an inhibition of -1.08%. With CCc1ccc(-c2noc(CCC(=O)NC3CC3)n2)cc1 the inhibition was -66.8%. With CC(C)(C)c1ccc(-c2noc(CCC(N)=O)n2)cc1 the inhibition was 8.32% and -17.9%. For CC(C)(C)c1ccc(-c2noc(CCC(=O)NCc3ccco3)n2)cc1, the inhibition was 86.8% and 85.5%. CC(C)c1ccc(-c2noc(CCC(=O)NC(C)(C)C)n2)cc1 was tested, and the inhibition was -0.968%. COc1cccc(NC(=O)CCc2nc(-c3ccc(C(C)(C)C)cc3)no2)c1 was tested, and the inhibition was 74.5%. Work on CCC(C)NC(=O)CCc1nc(-c2ccc(C(C)C)cc2)no1 (stereo not given) yielded an inhibition of -41.9%.

Source: PubChem BioAssay AID652011 (Sanford-Burnham Center for Chemical Genomics, 2013)
